Bioassay records deposited in PubChem by several laboratories.
ARFGAP1 inh = inhibitors of rat ARFGAP1. Q62848. Arfgap1-stimulated ARF1 GTP hydrolysis, GDP FP detection. inhibition, % at 16.5 µM. 360,000 tested, 0.26% active;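 active = inhibition above a per-plate limit, mean inhibition of low control wells plus 3 SD, cut at about 25% in these data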;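 note: 0% = DMSO wells with enzyme and 100% = wells lacking Arfgap1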
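Assay system: purified rat His6-Arfgap1 residues 1-136 (GAP domain); Reagent: human Δ17 ARF1 bound to GTP; Dosing: 16.5 µM single point, 1.26% DMSO; Times: GTP hydrolysis reaction 2 h at 25 °C; Signal: FP, GDP Alexa 633 tracer displaced from anti-GDP antibody, 620/688 nm; Measure: % inhibition from polarization.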
PP5 inh = inhibitors of human protein phosphatase 5 (PP5) | P53041 | 320,000 tested, 0.18% active | purified PP5c, OMFP substrate fluorescence | inhibition, % at 6.7 µM;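 active = inhibition above the campaign's mean inhibition across all tested compounds plus 3 SD, cut at about 9.5% in these data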;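 note: 0% = DMSO only and 100% = 100 µM cantharidin control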
Target sequence (P53041 whole entry, looked up): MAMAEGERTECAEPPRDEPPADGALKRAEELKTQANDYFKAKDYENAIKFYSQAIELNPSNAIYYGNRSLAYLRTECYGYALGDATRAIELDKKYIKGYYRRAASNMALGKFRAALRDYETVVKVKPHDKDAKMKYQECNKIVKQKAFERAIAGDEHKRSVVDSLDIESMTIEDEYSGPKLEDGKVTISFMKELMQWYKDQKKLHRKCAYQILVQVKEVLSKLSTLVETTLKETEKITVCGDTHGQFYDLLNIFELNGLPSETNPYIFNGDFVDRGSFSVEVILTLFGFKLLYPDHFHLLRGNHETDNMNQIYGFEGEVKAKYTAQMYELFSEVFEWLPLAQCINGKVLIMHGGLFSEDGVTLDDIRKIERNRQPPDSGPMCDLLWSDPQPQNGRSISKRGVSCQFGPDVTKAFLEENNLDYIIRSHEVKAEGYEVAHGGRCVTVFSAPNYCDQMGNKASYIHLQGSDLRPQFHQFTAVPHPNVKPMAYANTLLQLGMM
ASAP1 GAP inh = blocks human ASAP1-stimulated Arf1 GTP hydrolysis | AID 624377 | Q9ULH1 | inhibition, % at 16.5 µM | GDP FP detection | 360,000 tested, 0.19% active; in the data active = inhibition above about 25%;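 note: 0% = vehicle with enzyme and substrate and 100% = no enzyme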
PKD1 inh = inhibitors of human PKD1 kinase; PKD1 kinase fluorescence polarization assay; inhibition, % (concentration not given with the values); 200,000 tested, 0.056% active; in the data active = inhibition above about 50%
ASAP1 inh confirm = ASAP1 inhibition confirmed | shares compounds with ASAP1 GAP inh | ASAP1-stimulated Arf1 GTPase, GDP fluorescence polarization | inhibition, % at 16.5 µM | 620 tested, 37% active | AID 624431;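 active = mean inhibition over triplicates exceeds the hit threshold derived for the earlier primary screening run, cut at about 25% in these data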
* = called active by the depositor; · = not tested or not shown. In the library only some 0.54% were active in any assay of this set; here they are far more common.

SMILES | ARFGAP1 inh | PP5 inh | ASAP1 GAP inh | PKD1 inh | ASAP1 inh confirm
COc1ccc(/C=N/Nc2ccc([N+](=O)[O-])cc2)cc1O | 22 | 1 | 25* | · | 31*
COCCNc1nc(NCCCN2CCCC2=O)c2sc(-c3ccccc3)cc2n1 | 2 | · | 19 | · | ·
COc1cc(/C=C2\C(=O)N(c3ccccc3)N=C2C)ccc1Oc1ccc([N+](=O)[O-])cc1[N+](=O)[O-] | 14 | 3 | -7 | -4 | ·
COc1cc(OC)cc(C(=O)N[C@H](C(=O)OCC(=O)c2c[nH]c3ccccc23)C(C)C)c1 | 16 | · | 28* | · | 13
CC(=O)Nc1ccc(N2C(=O)CSC2c2c(F)cccc2Cl)cc1 (stereo unspecified) | -12 | 8 | 27* | -8 | -2
Cn1c(N)c(C(C[N+](=O)[O-])c2ccccc2Cl)c(=O)n(C)c1=O (stereo unspecified) | 11 | 1 | 56* | · | 4
O=[N+]([O-])c1cc(C(F)(F)F)ccc1NCCc1c[nH]c2ccc(O)cc12 | 3 | 6 | 26* | -10 | 12
COCCNC(=O)CN(c1ccc(F)cc1)S(=O)(=O)c1ccc2c(c1)OCCO2 | -3 | -2 | -21 | · | ·
COc1ccc(/C=C2\Oc3cc(OC(=O)N4CCOCC4)ccc3C2=O)cc1 | 21 | 2 | 33* | · | 70*
CCOc1ccc2[nH]c(C(=O)N/N=C/c3ccccc3OC)cc2c1 | 10 | 3 | 30* | · | 28*
COc1ccc(NC(=O)c2ccc(-c3ccccc3C(F)(F)F)o2)cc1 | 11 | 6 | 26* | -9 | 11
Nc1sc(-c2ccccc2)cc1C(=O)N1CCNCC1 | 8 | · | 0 | · | ·
Cc1cccc(OCCCN2CCC(C(O)(c3ccccc3)c3ccccc3)CC2)c1 | 3 | · | 4 | · | ·
CNC(=O)COC(=O)/C=C/c1ccco1 | 5 | -3 | 27* | 1 | 9
COc1ccc(S(=O)(=O)N2CCN(C(=S)NCCc3ccccc3)CC2)cc1 | 9 | 4 | 13 | · | ·
CC(C)C[C@@H]1COc2cccc(NCCO)c2S(=O)(=O)N1 | 7 | · | 12 | · | ·
O=C(Cn1nc(-c2ccc3c(c2)OCCO3)ccc1=O)Nc1ccc(-n2cnnn2)cc1 | 11 | 1 | 36* | 0 | 36*
O=C(CSc1ccc2nnc(-c3cccnc3)n2n1)Nc1ccccc1F | 5 | · | 17 | · | ·
CCCCS(=O)(=O)N1CCCc2nc(-c3ccc(OC)cc3)ccc21 | 5 | · | -1 | · | ·
C[C@@H]1CN([C@@H](C)CO)C(=O)CCCn2cc(nn2)CO[C@H]1CN(C)C(=O)Nc1ccc(-c2cccs2)cc1 | -4 | · | 2 | · | ·
CN1/C(=C/C2CC(=O)N(c3cccc4ccccc34)C2=O)C(C)(C)c2ccccc21 (stereo unspecified) | -7 | 6 | -3 | -2 | ·
CCOC(=O)Nc1ccc2c(c1)C(=NNC(N)=S)c1ccccc1-2 | 8 | · | 27* | · | 11
COc1ccc(NC(=O)N(C)C[C@@H]2OCc3cnnn3CCCC(=O)N([C@@H](C)CO)C[C@@H]2C)cc1 | -4 | · | 0 | · | ·
CC(C)c1ccc([C@@H]2O[C@H](CCc3ccccc3)Cc3[nH][nH]c(=O)c32)cc1 | 9 | · | 28* | · | 7
O=C(CSc1nc2ccc(Nc3nc(N4CCOCC4)nc(N4CCOCC4)n3)cc2s1)N1CCOCC1 | 12 | 1 | 25* | -2 | 45*
SMILES | ARFGAP1 inh | PP5 inh | ASAP1 GAP inh | PKD1 inh | ASAP1 inh confirm
CCOC(=O)Nc1ccc2c(c1)C(=NO)c1ccccc1-2 | 12 | · | 28* | · | 21
Cc1cc(OCC(=O)Nc2ccc(N3CCCC3)cc2)cc(C)c1Cl | 1 | 3 | 25* | 1 | 7
Cc1cc(Br)cn2c(Cc3cccc(F)c3)c(-c3ccccc3)nc12 | 5 | · | 1 | · | ·
O=C(Nc1ccccc1Cl)OCC#CCOC(=O)Nc1ccccc1Cl | 11 | · | 11 | · | ·
Cn1c(OCc2cccnc2)nc2c1c(=O)n(Cc1ccc(Cl)cc1)c(=O)n2C | 14 | 2 | 8 | -6 | ·
O=C(CSC1CCc2ccccc21)NNC(=O)Nc1ccc(Cl)cc1 (stereo unspecified) | -1 | · | 6 | · | ·
CCCCn1nnnc1C1(C)CCC(=O)N1c1ccc(N2CCOCC2)cc1 (stereo unspecified) | 1 | · | -5 | · | ·
COc1cccc(NC(=O)C2(C)CCN2Cc2ccc(OC)c3ccccc23)c1 (stereo unspecified) | 24 | · | 29* | · | 4
O=C(N/N=C/C(Br)=C/c1ccccc1)c1ccc([N+](=O)[O-])cc1 | 4 | 2 | 48* | · | 78*
NC(=S)NN=C1c2cc(OCCN3CCOCC3)ccc2-c2ccc(OCCN3CCOCC3)cc21 | 5 | 3 | 25* | · | 22
CN(C)C(=O)c1ccc(SC(=S)NCc2ccccc2)cc1 | 1 | · | -16 | · | ·
O=c1c(=Nc2ccccc2O)c(=O)c2ccccc12 | 9 | 9 | 28* | -4 | 8
O=C(O)C1[C@H]2C(=O)N(Cc3cccs3)C[C@]23C=C[C@H]1O3 (stereo partly specified) | -4 | -1 | 25* | -14 | 4
CCCC(=O)Nc1ccc(Br)c(Cl)c1 | 2 | 1 | -6 | -11 | ·
CCn1c(CSc2nc3ccccc3s2)nnc1SCC(=O)c1ccc(Cl)cc1 | 5 | -1 | -12 | -3 | ·
COc1ccc(S(=O)(=O)N2CCc3ccccc32)cc1C(=O)OCC(=O)c1c(N)n(C)c(=O)n(C)c1=O | 11 | 2 | 26* | -1 | 4
COc1ccc(CNC(=O)[C@@H](Cc2ccccc2)NC(=O)[C@H]2O[C@@H](n3ccc(=O)[nH]c3=O)[C@H](O)[C@@H]2O)cc1 | 4 | · | 0 | · | ·
